According to ChEMBL document CHEMBL1221204, “Spliceostatin A targets SF3b and inhibits both splicing and nuclear retention of pre-mRNA” (Nat Chem Biol, 2007):
The source made the active and inactive calls.

Columns and labels:
COS-7 [1] = test: Induction of subcellular localization in p27 in african green monkey COS7 cells at 10 ng/ml after 6 hrs by immunofluorescence assay; type: functional, cell-based; details: Chlorocebus aethiops
COS-7 [2] = test: Induction of subcellular localization in truncated p27 in african green monkey COS7 cells at 10 ng/ml after 6 hrs by immunofluorescence assay; type: functional, cell-based; details: Chlorocebus aethiops
HeLa [3] = test: Induction of CDK6 expression in human HeLa cells at 100 ng/ml after 14 hrs by Western blotting; type: functional, cell-based
[4] = Half life of the compound in culture medium by HPLC analysis; type: physicochemical
HeLa [5] = test: Induction of p27 expression in human HeLa cells at 100 ng/ml after 16 hrs by Western blotting; type: functional, cell-based
How it was run: (§1)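 HeLa cells grown in DMEM with 10% FBS and treated with FR901464 at 100 ng ml-1 for 16 h. Lysates prepared by sonication in ice-cold IP buffer with protease inhibitors. Proteins separated by SDS-PAGE and immunoblotted with anti-p16, anti-p21 and anti-p27 antibodies; chemiluminescence detection.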

HeLa [6] = test: Induction of CDK4 expression in human HeLa cells at 100 ng/ml after 14 hrs by Western blotting; type: functional, cell-based
MCF7 [7] = test: Induction of truncated p27 expression in human MCF7 cells at 1 to 100 ng/ml after 14 hrs by immunoblotting; type: functional, cell-based
How it was run: (§2)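 Human cell lines (HeLa, HEK 293T, MCF7, A549) cultured in DMEM with 10% heat-inactivated FBS. Cells treated with graded FR901464 concentrations for 14 h. Extracts immunoblotted for p27 and the truncated p27* form, with chemiluminescent detection.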

HEK-293T [8] = test: Induction of p27 expression in HEK293T cells at 1 to 100 ng/ml after 14 hrs by immunoblotting; type: functional, cell-based; details: Homo sapiens; how it was run: as §2
A549 [9] = test: Induction of truncated p27 expression in human A549 cells at 1 to 100 ng/ml after 14 hrs by immunoblotting; type: functional, cell-based; how it was run: as §2
HeLa [10] = test: Induction of CDK2 expression in human HeLa cells at 100 ng/ml after 14 hrs by Western blotting; type: functional, cell-based
MCF7 [11] = test: Induction of p27 expression in human MCF7 cells at 1 to 100 ng/ml after 14 hrs by immunoblotting; type: functional, cell-based; how it was run: as §2
HeLa [12] = test: Induction of p16 expression in human HeLa cells at 100 ng/ml after 16 hrs by Western blotting; type: functional, cell-based; how it was run: as §1
A549 [13] = test: Induction of p27 expression in human A549 cells at 1 to 100 ng/ml after 14 hrs by immunoblotting; type: functional, cell-based; how it was run: as §2
[14] = molecular target: Cyclin-dependent kinase 2 (Homo sapiens) (UniProt P24941); test: Induction of CDK2 in HEK293T cells transfected with FLAG-tagged truncated p27 at 20 nM by Western blot analysis; type: cell-based; details: HEK-293T
How it was run: (§3)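 HEK 293T cells were transfected with pcDNA3.1, FLAG-p27 or FLAG-p27*, or were treated with MeOH, FR901464 (20, 200 nM) or SSA (190 nM). CDK2 was immunoprecipitated and its kinase activity read by autoradiography with histone H1 and (gamma-32P)ATP. Associated proteins were detected by western blotting.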

HEK-293T [15] = test: Induction of FLAG-tagged p27 expression in HEK293T cells at 100 ng/ml after 14 hrs by Western blotting; type: functional, cell-based; details: Homo sapiens
HeLa [16] = test: Induction of cyclin A expression in human HeLa cells at 100 ng/ml after 14 hrs by Western blotting; type: functional, cell-based
HeLa [17] = test: Induction of p27 expression in human HeLa cells at 100 ng/ml after 14 hrs in presence of […] proteasome inhibitor MG132; type: functional, cell-based
HeLa [18] = test: Induction of truncated p27 expression in human HeLa cells at 100 ng/ml after 14 hrs in presence of […] proteasome inhibitor MG132; type: functional, cell-based
HeLa [19] = test: Induction of p27 expression in human HeLa cells at 1 to 100 ng/ml after 14 hrs by immunoblotting; type: functional, cell-based; how it was run: as §2
HEK-293T [20] = test: Induction of truncated p27 expression in HEK293T cells at 1 to 100 ng/ml after 14 hrs by immunoblotting; type: functional, cell-based; details: Homo sapiens; how it was run: as §2
[21] = molecular target: Cyclin-dependent kinase 2 (Homo sapiens) (UniProt P24941); test: Induction of CDK2 in HEK293T cells transfected with FLAG-tagged truncated p27 at 200 nM by autoradiography; type: cell-based; details: HEK-293T; how it was run: as §3
[22] = molecular target: Cyclin-dependent kinase 2 (Homo sapiens) (UniProt P24941); test: Induction of CDK2 in HEK293T cells transfected with FLAG-tagged p27 at 20 nM by Western blot analysis; type: cell-based; details: HEK-293T; how it was run: as §3
HeLa [23] = test: Induction of p21 expression in human HeLa cells at 100 ng/ml after 16 hrs by Western blotting; type: functional, cell-based; how it was run: as §1
[24] = molecular target: Cyclin-dependent kinase 2 (Homo sapiens) (UniProt P24941); test: Induction of CDK2 in HEK293T cells transfected with FLAG-tagged p27 at 200 nM by autoradiography; type: cell-based; details: HEK-293T; how it was run: as §3
[25] = molecular target: T1, Splicing factor 3B subunit 2 (Homo sapiens) (UniProt Q13435); test: Binding affinity to SAP145 in human HeLa cells at 2 uM by LC-MS/MS analysis; type: cell-based
T1 sequence (whole entry): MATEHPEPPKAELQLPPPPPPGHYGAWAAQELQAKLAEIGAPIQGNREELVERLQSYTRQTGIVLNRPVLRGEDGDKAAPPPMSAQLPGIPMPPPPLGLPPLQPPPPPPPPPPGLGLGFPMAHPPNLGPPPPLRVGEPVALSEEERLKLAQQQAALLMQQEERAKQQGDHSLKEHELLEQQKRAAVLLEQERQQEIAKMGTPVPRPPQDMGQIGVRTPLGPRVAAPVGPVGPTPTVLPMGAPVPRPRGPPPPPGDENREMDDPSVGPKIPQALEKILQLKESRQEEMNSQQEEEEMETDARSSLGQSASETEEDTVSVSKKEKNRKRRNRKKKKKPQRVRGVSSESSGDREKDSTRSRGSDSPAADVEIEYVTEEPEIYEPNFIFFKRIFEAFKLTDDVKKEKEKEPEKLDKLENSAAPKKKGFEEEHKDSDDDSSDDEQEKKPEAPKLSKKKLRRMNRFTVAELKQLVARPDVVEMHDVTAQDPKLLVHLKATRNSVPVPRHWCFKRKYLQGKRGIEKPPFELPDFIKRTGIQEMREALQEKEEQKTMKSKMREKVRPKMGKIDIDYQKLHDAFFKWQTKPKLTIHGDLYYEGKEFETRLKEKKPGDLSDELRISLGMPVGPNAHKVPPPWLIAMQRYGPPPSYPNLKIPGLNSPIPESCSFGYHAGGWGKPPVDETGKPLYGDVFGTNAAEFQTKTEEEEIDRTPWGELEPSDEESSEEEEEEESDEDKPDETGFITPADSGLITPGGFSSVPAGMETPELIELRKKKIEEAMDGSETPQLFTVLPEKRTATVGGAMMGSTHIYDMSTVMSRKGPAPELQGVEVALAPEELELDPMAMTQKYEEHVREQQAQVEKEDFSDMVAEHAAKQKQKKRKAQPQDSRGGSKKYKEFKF

[26] = test system: SF3b complex (Homo sapiens); test: Binding affinity to SF3b SAP155/SAP145/SAP130 complex in human HeLa cells at 2 uM by Western blotting
[27] = molecular target: Splicing factor 3B subunit 3 (Homo sapiens) (UniProt Q15393); test: Binding affinity to SAP130 in human HeLa cells at 2 uM by LC-MS/MS analysis
Chain of Splicing factor 3B subunit 3 (Homo sapiens) (Q15393 whole entry, looked up): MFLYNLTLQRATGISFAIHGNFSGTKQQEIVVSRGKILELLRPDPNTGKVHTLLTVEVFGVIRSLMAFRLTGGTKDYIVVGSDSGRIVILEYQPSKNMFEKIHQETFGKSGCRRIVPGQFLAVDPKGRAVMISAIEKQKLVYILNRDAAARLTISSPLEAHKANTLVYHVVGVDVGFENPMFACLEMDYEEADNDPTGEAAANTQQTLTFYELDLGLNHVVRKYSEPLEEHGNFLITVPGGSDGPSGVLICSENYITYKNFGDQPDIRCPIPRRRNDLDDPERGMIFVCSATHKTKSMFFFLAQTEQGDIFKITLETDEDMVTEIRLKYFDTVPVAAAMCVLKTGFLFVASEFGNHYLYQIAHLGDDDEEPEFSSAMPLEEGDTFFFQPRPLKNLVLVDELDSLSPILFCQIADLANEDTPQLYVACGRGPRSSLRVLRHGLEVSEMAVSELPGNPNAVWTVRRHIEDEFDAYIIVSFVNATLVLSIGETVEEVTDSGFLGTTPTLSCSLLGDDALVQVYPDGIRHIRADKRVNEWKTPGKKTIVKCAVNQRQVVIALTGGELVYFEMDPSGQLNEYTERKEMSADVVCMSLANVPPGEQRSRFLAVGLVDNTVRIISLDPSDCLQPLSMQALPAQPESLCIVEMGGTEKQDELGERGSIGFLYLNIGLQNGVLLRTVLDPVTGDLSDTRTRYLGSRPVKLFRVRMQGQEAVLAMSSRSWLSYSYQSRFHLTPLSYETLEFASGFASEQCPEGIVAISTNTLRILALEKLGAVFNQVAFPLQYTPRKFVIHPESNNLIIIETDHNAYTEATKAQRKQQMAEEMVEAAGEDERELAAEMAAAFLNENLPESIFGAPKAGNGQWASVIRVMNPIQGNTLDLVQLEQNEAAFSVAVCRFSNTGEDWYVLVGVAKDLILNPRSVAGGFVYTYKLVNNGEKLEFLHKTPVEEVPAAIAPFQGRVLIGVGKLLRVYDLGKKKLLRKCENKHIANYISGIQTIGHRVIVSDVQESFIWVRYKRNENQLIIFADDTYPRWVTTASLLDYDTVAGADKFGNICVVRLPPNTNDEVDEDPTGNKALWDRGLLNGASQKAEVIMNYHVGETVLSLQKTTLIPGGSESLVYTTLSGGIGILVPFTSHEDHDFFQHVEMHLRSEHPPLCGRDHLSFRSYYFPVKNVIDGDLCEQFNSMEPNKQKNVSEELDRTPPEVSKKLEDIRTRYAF

[28] = molecular target: Splicing factor 3B subunit 1 (Homo sapiens) (UniProt O75533); test: Binding affinity to SAP155 in human HeLa cells at 2 uM by LC-MS/MS analysis
Chain of Splicing factor 3B subunit 1 (Homo sapiens) (O75533 whole entry, looked up, the tested form may be a part): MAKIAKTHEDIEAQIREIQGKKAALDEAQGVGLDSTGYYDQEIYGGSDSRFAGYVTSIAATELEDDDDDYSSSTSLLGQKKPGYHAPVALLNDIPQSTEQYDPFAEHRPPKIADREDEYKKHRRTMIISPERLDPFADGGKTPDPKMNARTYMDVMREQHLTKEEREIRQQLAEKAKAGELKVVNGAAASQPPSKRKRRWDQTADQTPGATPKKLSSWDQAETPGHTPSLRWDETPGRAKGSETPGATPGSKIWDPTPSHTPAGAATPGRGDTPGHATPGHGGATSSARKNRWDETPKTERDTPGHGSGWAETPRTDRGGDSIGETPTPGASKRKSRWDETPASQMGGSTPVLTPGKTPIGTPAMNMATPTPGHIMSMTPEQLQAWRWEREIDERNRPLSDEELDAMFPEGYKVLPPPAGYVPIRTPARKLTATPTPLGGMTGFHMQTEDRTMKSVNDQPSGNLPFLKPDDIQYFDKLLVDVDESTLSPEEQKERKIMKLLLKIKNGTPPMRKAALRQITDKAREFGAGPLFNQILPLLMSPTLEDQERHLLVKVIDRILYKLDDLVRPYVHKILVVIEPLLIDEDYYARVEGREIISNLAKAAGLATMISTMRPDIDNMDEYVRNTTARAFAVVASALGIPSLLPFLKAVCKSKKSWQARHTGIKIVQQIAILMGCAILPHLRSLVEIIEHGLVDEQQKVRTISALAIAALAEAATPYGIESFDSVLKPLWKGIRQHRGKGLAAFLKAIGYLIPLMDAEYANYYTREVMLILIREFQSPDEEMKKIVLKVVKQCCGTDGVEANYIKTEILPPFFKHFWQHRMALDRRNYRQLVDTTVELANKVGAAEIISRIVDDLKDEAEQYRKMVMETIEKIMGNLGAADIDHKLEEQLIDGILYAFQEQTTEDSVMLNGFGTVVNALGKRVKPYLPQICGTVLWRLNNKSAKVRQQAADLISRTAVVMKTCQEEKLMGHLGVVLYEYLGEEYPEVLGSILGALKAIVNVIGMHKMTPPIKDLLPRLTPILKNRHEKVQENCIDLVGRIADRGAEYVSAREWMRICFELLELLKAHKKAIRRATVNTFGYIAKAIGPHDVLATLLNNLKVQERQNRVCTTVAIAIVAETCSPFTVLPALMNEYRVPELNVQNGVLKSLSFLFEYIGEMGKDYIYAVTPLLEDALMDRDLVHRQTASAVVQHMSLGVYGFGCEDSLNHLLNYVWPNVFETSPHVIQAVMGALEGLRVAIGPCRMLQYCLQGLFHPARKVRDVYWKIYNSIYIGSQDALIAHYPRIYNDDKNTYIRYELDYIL

HeLa [29] = test: Induction of truncated p27 expression in human HeLa cells at 1 to 1000 nM by Western blot analysis; type: functional, cell-based
HeLa [30] = test: Induction of truncated p27 expression in human HeLa cells up to 500 nM after 14 hrs by Western blotting; type: functional, cell-based
How it was run: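 HeLa cells were exposed for 14 h to 1, 3, 10, 30, 100 and 300 ng ml-1. Cell extracts were immunoblotted for p27 and its C-terminally truncated form p27*, with chemiluminescent read-out.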

CCC(=C/[C@H](C)C/C=C/C(C)=C/[C@@H](C)C(=O)[C@@H](C)[C@H](O)[C@@H](C)C/C(C)=C/C(=O)O)/C=C/[C@@H]1OC(=O)C=C[C@@H]1C
active: Activity (COS-7 [1]) | Activity (COS-7 [2])

CC(=O)O[C@@H](C)/C=C\C(=O)N[C@@H]1C[C@H](C)[C@H](C/C=C(C)/C=C/[C@H]2O[C@](C)(O)CC3(CO3)[C@@H]2O)O[C@@H]1C (single isomer, unassigned)
active: Activity (HeLa [3]) | Activity (HeLa [5]) | Activity (HeLa [6]) | Activity (MCF7 [7]) | Activity (HEK-293T [8]) | Activity (A549 [9]) | Activity (HeLa [10]) | Activity (MCF7 [11]) | Activity (HeLa [12]) | Activity (A549 [13]) | Activity (HEK-293T [15]) | Activity (HeLa [16]) | Activity (HeLa [17]) | Activity (HeLa [18]) | Activity (HeLa [19]) | Activity (HEK-293T [20]) | Activity (HeLa [23]) | Activity [24]
45 min: half-life [4]
inactive: Activity [14] | Activity [21] | Activity [22]

CC(=O)O[C@@H](C)/C=C\C(=O)N[C@@H]1C[C@H](C)[C@H](C/C=C(C)/C=C/[C@H]2O[C@](C)(OCCNC(=O)CCCCCNC(=O)CCCCCNC(=O)CCCC[C@@H]3SC[C@@H]4NC(=O)N[C@@H]43)C[C@@]3(CO3)[C@@H]2O)O[C@@H]1C
active: Activity [25] | Activity [26] | Activity [27] | Activity [28] | Activity (HeLa [29])

CO[C@]1(C)C[C@@]2(CO2)[C@H](OC(C)=O)[C@@H](/C=C/C(C)=C/C[C@@H]2O[C@H](C)[C@H](NC(=O)/C=C\[C@H](C)OC(C)=O)C[C@@H]2C)O1
inactive: Activity (HeLa [30])
